Screening results from PubChem BioAssay.
LEDGF integ inh = blocks HIV-1 LEDGF/p75-dependent DNA integration. TR-FRET IN-LEDGF/p75 DNA integration, Eu/Cy5. inhibition, % at 3.7 µM. actives 0.64% (n = 370,000);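 active means inhibition above the screen-wide mean plus 3 SD, cut at about 13% in these data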;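 further: signal is the Cy5 over europium emission ratio at 671 and 618 nm; 0% = plate median of compound wells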
TDP2 inh = blocks human TDP2 phosphodiesterase activity. recombinant TDP2, T5PNP hydrolysis, p-nitrophenol absorbance 415 nm. inhibition, % at 12.8 µM. actives 0.34% (n = 370,000). O95551;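 active means inhibition above the mean of all tested compounds plus 3 SD, set per campaign, cut at about 25% in these data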;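 further: 0% = DMSO with enzyme and 100% = buffer with substrate but no TDP2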
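System – recombinant human TDP2 · Quantity – TDP2 enzyme at 120 nM final · Doses – single concentration, 12.8 µM nominal, with 1% DMSO · Incubation – 2 h at 37 °C · Measured by – epi absorbance of p-nitrophenol freed from T5PNP by hydrolysis · Read-out – % inhibition relative to enzyme-containing and enzyme-free wells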
MBD2 DNA inh = MBD2-methylated oligo binding inhibition; AID 686964; Q9UBB5; inhibition, % at 4.4 µM; actives 0.31% (n = 370,000); TR-FRET, MBD2 binding to methylated oligonucleotide; in the data active means inhibition above about 13%
UHRF1 MBD2 ctr = UHRF1 methyl-DNA binding inhibition; Q96T88; inhibition, % at 4.4 µM; UHRF1 binding to methylated oligo, TR-FRET; actives 0.75% (n = 370,000); in the data active means inhibition above about 21%;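 further: UHRF1 SRA domain binding a hemimethylated CpG hairpin DNA probe; 0% = median of test compound wells and 100% = reference inhibitor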
Target sequence (Q96T88 whole entry, looked up, the tested form may be a part): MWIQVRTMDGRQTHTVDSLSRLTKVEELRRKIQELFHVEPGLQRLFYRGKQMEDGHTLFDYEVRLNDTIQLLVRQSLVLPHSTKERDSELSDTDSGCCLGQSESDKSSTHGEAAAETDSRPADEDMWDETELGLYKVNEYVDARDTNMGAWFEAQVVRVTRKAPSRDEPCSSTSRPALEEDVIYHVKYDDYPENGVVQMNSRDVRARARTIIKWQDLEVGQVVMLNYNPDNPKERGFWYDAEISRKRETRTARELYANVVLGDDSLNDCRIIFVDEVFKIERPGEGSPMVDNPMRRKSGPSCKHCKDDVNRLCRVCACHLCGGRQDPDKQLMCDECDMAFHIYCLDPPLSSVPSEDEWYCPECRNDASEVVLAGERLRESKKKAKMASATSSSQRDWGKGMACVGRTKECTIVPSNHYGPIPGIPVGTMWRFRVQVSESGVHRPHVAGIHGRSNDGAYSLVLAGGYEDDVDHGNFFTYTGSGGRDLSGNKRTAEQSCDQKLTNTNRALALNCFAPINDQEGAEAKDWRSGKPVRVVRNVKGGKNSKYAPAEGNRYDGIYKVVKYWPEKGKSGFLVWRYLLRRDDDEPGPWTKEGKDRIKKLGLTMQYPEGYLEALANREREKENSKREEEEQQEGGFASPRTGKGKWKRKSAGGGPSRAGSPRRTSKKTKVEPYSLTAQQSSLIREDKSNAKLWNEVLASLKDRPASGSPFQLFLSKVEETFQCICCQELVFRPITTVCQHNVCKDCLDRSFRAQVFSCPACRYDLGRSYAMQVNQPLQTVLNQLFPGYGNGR
IN multimer up = HIV-1 integrase multimerization activation, counter-screen. shares compounds with LEDGF integ inh. TR-FRET HIV-1 integrase multimerization, biochemical. activation, % at 7.7 µM. actives 17% (n = 2,000). AID 1053131; in the data active means activation above about 8.9%
TRFRET interf = optically interferes with TR-FRET readout in LEDGF counter-screen; shares compounds with LEDGF integ inh; TR-FRET optical interference counterscreen, HIV-1 IN multimerization; inhibition, % at 7.7 µM; 2,000 tested, under 10 active; AID 1053135;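 active means inhibition above the mean over all tested compounds plus 3 SD, which no compound reached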;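 further: 0% = integrase with antibodies and DMSO and 100% = antibodies without integrase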
LEDGF integ conf = LEDGF/p75-dependent HIV-1 integration inhibition, confirmation | TR-FRET LEDGF/p75-dependent HIV-1 integration, biochemical | actives 36% (n = 2,000) | shares compounds with LEDGF integ inh | inhibition, % at 3.7 µM; in the data active means inhibition above about 14%
Starred values were filed as active, the others as inactive; · = no result given. An excerpt weighted towards active compounds, which were near 1.6% of everything screened.

SMILES | LEDGF integ inh | TDP2 inh | MBD2 DNA inh | UHRF1 MBD2 ctr | IN multimer up | TRFRET interf | LEDGF integ conf
COc1cc2c(c(OC)c1)C(c1cccc(OC)c1OC)CC(=O)N2 (stereo not given) | 17* | -8 | -1 | 0 | -2 | 12 | -2
COc1ccc(NC(=O)CCCn2cnc3ccccc3c2=O)cc1 | 1 | 9 | 2 | 2 | · | · | ·
CCOC(=O)C1CCCN(Cc2ccccc2Cl)C1 (stereo not given) | 16* | 5 | 0 | -3 | -2 | 12 | 2
COc1ccc(-n2c(COc3ccccc3)nnc2SCC(=O)Nc2ccccc2-c2ccccc2)cc1 | 2 | -16 | -9 | -1 | · | · | ·
FC(F)(F)c1ccccc1/C=N/Nc1ccccn1 | 0 | 1 | 3 | -2 | · | · | ·
Clc1cccc(C2CCN(Cc3nc(CC4CC4)no3)C2)c1 (stereo not given) | 35* | -2 | 0 | 0 | 0 | 2 | 0
O=C(N/N=C/c1ccc(OCc2ccccc2)cc1)c1ccncc1 | 3 | 4 | -3 | -2 | · | · | ·
CC1OC(Nc2ccc(N=Nc3ccccc3)cc2)C(O)C(O)C1O (stereo not given) | -5 | -6 | -7 | -3 | · | · | ·
O=C(NN=C(c1ccccc1)c1ccccn1)c1ccccc1 | 21* | 6 | -3 | 8 | -1 | 2 | -1
COC(=O)c1ccc(CN2C(=O)NC(CC(C)C)C2=O)cc1 (stereo not given) | 61* | 10 | 1 | 25* | -1 | 5 | -4
CC(C)(C)C(=O)/C=C/Nc1ccccc1O | 15* | -10 | -19 | -10 | 3 | -10 | 1
CSCCC(NC(=O)c1ccccc1)C(=O)NCc1ccco1 (stereo not given) | 3 | 8 | -5 | 1 | · | · | ·
Cc1cc(OCC(=O)Nc2nnc(C3CC3)s2)ccc1C(C)C | -3 | 5 | 2 | 0 | · | · | ·
COCC(=O)OC1CCn2c1nc1c2C(=O)C(C)=C(NC(C)=O)C1=O (stereo not given) | 16* | 89* | -3 | 13 | 6 | -21 | 58*
CCOc1cccc(=O)c2c(C)n(C)c(C)c12 | 14* | 10 | -3 | 4 | 4 | -13 | 0
Cc1cccc(NC(=O)Nc2ccc(S(=O)(=O)Nc3onc(C)c3C)cc2)c1 | -1 | 0 | -3 | 0 | · | · | ·
CCOC(=O)[C@]12CCC=C1N(Cc1ccccc1)C(=O)[C@H](CC(=O)NCCCCc1ccccc1)C2 | 0 | -6 | -1 | -3 | · | · | ·
C[C@H](CO)N1C[C@H](C)[C@@H](CN(C)C(=O)Nc2ccc(F)cc2)Oc2cc(Br)ccc2S1(=O)=O | -3 | -2 | 8 | 19 | · | · | ·
O=C(CCc1ccccc1O)NC1CCCc2ccccc21 (stereo not given) | -1 | -4 | -2 | -1 | · | · | ·
O=S(=O)(/N=C(/Nc1ccccc1F)c1ccccc1)c1ccccc1 | 1 | -9 | -7 | -1 | · | · | ·
C[C@@]12CC[C@@H](C3=C(CCC3)C1)N2c1ccccc1 | 4 | 4 | -7 | -3 | · | · | ·
Cc1cccc(OCC(=O)N(Cc2ccco2)C2CCS(=O)(=O)C2)c1C (stereo not given) | 1 | 3 | 1 | -2 | · | · | ·
CCOC(=O)c1ccc(N/C=C/C(=O)C(C)(C)C)cc1 | -5 | -5 | 4 | -1 | · | · | ·
N#CCCn1cc(C(=O)N2CCCCC2)c(-c2ccc([N+](=O)[O-])cc2)n1 | 1 | -2 | 0 | 1 | · | · | ·
Cn1c(NC(=O)c2ccco2)cc(=O)n(C)c1=O | 24* | 0 | -4 | -3 | 0 | -1 | -4
SMILES | LEDGF integ inh | TDP2 inh | MBD2 DNA inh | UHRF1 MBD2 ctr | IN multimer up | TRFRET interf | LEDGF integ conf
Cn1cc(Cl)c(-c2n[nH]c(=S)n2-c2ccc(F)cc2)n1 | 28* | 7 | -1 | -1 | -1 | 4 | -6
Cc1ccc(OCc2nc(C#N)c(N3CCN(Cc4ccccc4)CC3)o2)cc1 | -2 | -13 | 4 | -4 | · | · | ·
CC(=O)N1CCN(CC(=O)Nc2ccc3c(c2)CCC3)CC1 | -3 | 4 | 1 | -1 | · | · | ·
Cc1ccc(N(C)S(=O)(=O)c2cccc(C(=O)NC3CC(C)(C)NC(C)(C)C3)c2)cc1 | 5 | -3 | 4 | -2 | · | · | ·
CN(C)C(=S)NC(=S)Nc1ccc2ccccc2c1 | 16* | 0 | 1 | 0 | 1 | -4 | 18*
O=C(NCc1cnc2ccccn12)C1CCC(=O)N(Cc2ccccc2F)C1 (stereo not given) | 17* | 6 | -1 | -1 | 0 | 2 | -5
O=C(COC(=O)CN1C(=O)c2cccc([N+](=O)[O-])c2C1=O)NC1CCS(=O)(=O)C1 (stereo not given) | -1 | 2 | -5 | -3 | · | · | ·
CC1(C)Cc2cccc(OC(=O)NCCc3ccc(F)cc3)c2O1 | 15* | -2 | 0 | -2 | 1 | -5 | -11
CCOC(=O)c1c(C)[nH]c(N=Nc2cc(C(=O)O)cc(C(=O)O)c2)c1C | 14* | -22 | -1 | 11 | 9 | -45 | 2
CCS(=O)(=O)N1CCC(C(=O)Oc2ccccc2OC)CC1 | 22* | 9 | -7 | -1 | 1 | -5 | 2
COc1cccc(-n2ccnc2SCC(=O)Nc2cc(C)on2)c1 | -7 | -4 | -5 | 0 | · | · | ·
Cc1ccccc1Nc1nnc(SCc2cc(=O)n3ccsc3n2)s1 | 3 | 5 | -4 | -3 | · | · | ·
C=CCN1CCc2nc(N)sc2CC1 | 14* | 3 | 12 | 4 | 0 | -2 | 3
COc1ccc(CCNCCC(=O)Nc2c(C)cc(C)cc2C)cc1OC | -1 | -5 | -3 | -2 | · | · | ·
COc1ccccc1C1CC(=O)NC(C)=C1C(=O)OCC(C)C (stereo not given) | -3 | -12 | 1 | -2 | · | · | ·
COc1cc2c(cc1OC)C(C1(O)CCCCC1)NCC2 (stereo not given) | 14* | 0 | -4 | -2 | 1 | -3 | -12
CN1CCN(C(=O)CSc2nc3c(c(=O)n(C)c(=O)n3C)n2C)CC1 | 0 | 8 | -5 | -2 | · | · | ·
CCc1nnc(NC(=O)c2ccc(COc3ccccc3C)o2)s1 | 5 | -1 | 9 | 7 | · | · | ·
O=C(NC(=S)Nc1cc([N+](=O)[O-])ccc1Cl)c1ccccc1 | 0 | 3 | -3 | 0 | · | · | ·
